Data on three compounds can be found in ChEMBL document CHEMBL3817782, “Synthesis, Structural Elucidation, and Biological Evaluation of NSC12, an Orally Available Fibroblast Growth Factor (FGF) Ligand Trap for the Treatment of FGF-Dependent Lung Tumors” (J Med Chem, 2016).

Each structure is given as a SMILES string. In brackets after ≈: the same amount, converted by molar mass. Activity calls are given as the source filed them. No cut-off for these calls is given here.

Data set [1] is described as follows: Antiproliferative activity against mouse LLC cells incubated for 48 hrs by PI-staining based flow cytometry. The data set is classed as functional, cell-based. Particulars: Lewis lung carcinoma. The method in brief:
(§1)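 LLC cells kept in DMEM plus 10% heat-inactivated FBS and cultured 48 h with compound in medium plus 1% DMSO final. PI-negative viable cells counted by flow cytometry to give absolute counts.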
For orientation: A flow cytometer gives signals particle by particle.

Data set [2] concerns the target T1, Fibroblast growth factor 2 (Homo sapiens, UniProt P09038). Briefly: Inhibition of human recombinant FGF2 assessed as reduction in HSPG/FGF2/[…] interaction by measuring FGF2 mediated […]-CHO-flg-1A-luc cell to CHO-K1 cell adhesion incubated for 2 hrs by luciferase assay. It is filed as cell-based. In outline: (§2)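 Wild-type CHO-K1 monolayers fixed in 3% glutaraldehyde for 2 h at 4 °C, quenched with 0.1 M glycine. A745-CHO-flg-1A-luc cells (50 000 cells/cm²) added in serum-free medium plus 10 mM EDTA, with or without 30 ng/mL FGF2, plus increasing compound concentrations in 3% DMSO. Incubated 2 h at 37 °C. Unattached cells washed off; bound-cell luciferase measured. Triplicates.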

The subject of data set [3] is Lewis lung carcinoma. In words: Antiangiogenic activity against mouse LLC cells xenografted in C57BL/6 mouse assessed as pale appearance at 7.5 mg/kg administered as oral gavage for 7 days daily. The data set is classed as functional, organism-based. The method in brief: (§3)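 Eight-week-old C57BL/6 mice given 5 × 10^5 LLC cells sc in the dorsolateral flank in PBS. Dosing started once tumors were palpable: 7.5 mg/kg or vehicle daily by gavage in DMSO/H2O (1:1). Tumors measured in two dimensions, volume taken as (D × d²)/2. At the end, tumors harvested, weighed and photographed. Body weight and clinical signs followed throughout.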

The test system of data set [4] is NCI-H520. In words: Antiproliferative activity against human NCI-H520 cells incubated for 72 hrs by PI-staining based flow cytometry. It is filed as functional, cell-based. Particulars: NCI-H520, 72 h. In outline: (§4)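 H520 cells kept in RPMI plus 10% FBS and cultured 72 h with compound in medium plus 1% DMSO final. Viable PI-negative cells counted by flow cytometry, with absolute counts from the analyzer's counting function.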

Data set [5] relates to Mus musculus. In words: Toxicity in C57BL/6 mouse xenografted with mouse LLC cells assessed as effect on body weight at 7.5 mg/kg administered as oral gavage for 7 days daily. The data set is classed as organism-based. Particulars: in vivo, 168 h. The method in brief:
as §3

A short description of data set [6]: Kinetic solubility in 3% DMSO solution in PBS up to 30 uM stirred for 5 mins by HPLC-MS/MS analysis. It is filed as physicochemical. Particulars: buffer. The method in brief: (§5)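 Fresh DMSO stocks diluted into PBS to nominal 100, 44, 29, 16 and 8.9 μM, 3% DMSO final. Stirred 5 min (250 rpm, rt), centrifuged to remove undissolved material. Supernatant diluted 1:100 in MeCN containing internal standard (100 nM) and quantified by HPLC–ESI-MS/MS.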

Data set [7] can be described thus: Dissociation constant, pKa of the compound in methanol-water mixture at 25 +/- 1 degC by potentiometric pH-metric method. The data set is classed as physicochemical. The method in brief: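 Potentiometric pH-metric titration in methanol–water mixtures from 40 to 10%. Aqueous pKa extrapolated. Titration curves fitted by nonlinear multiparametric analysis.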

The subject of data set [8] is Lewis lung carcinoma. Briefly: Antitumor activity against mouse LLC cells xenografted in C57BL/6 mouse assessed as tumor growth inhibition at 7.5 mg/kg administered as oral gavage for 7 days daily relative to vehicle-treated control. It is filed as functional, organism-based. The method in brief:
as §3

Data set [9] deals with T1, Fibroblast growth factor 2. In words: Binding affinity to human recombinant FGF2 at 8 to 150 uM treated for 4 mins measured after 10 mins by surface plasmon resonance spectroscopic analysis. In outline: (§6)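 Human recombinant FGF2 (20 μg/mL in 10 mM sodium acetate, pH 6.0) coupled to an EDC/NHS-activated CM5 chip, with an ethanolamine-blocked dextran reference cell. Compounds injected at 8–150 μM for 4 min (30 μL/min), then 10 min dissociation. Apparent Kd taken from dose-dependent binding. Samples in PBS with 3% DMSO.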
(Surface plasmon resonance follows binding to a sensor surface in real time, without labels.)

A short description of data set [10]: Kinetic solubility in DMEM buffer/1% DMSO assessed as recovered drug level at 10 uM after 4 hrs by HPLC-MS/MS analysis. The data set is classed as physicochemical. Particulars: DMEM buffer with 1% DMSO; read-out: Drug recovery. The method in brief: (§7)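 Fresh DMSO stocks added 1:100 to DMEM plus 0.4% FBS, giving nominal 10, 6 or 3 μM and 1% DMSO final. Stirred 4 h (250 rpm, rt), centrifuged, supernatant diluted 1:100 in MeCN with internal standard. Quantified by HPLC–MS/MS.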

Data set [11] relates to NCI-H520. In words: Antiproliferative activity against human NCI-H520 cells at 0.3 to 10 uM incubated for 72 hrs by PI-staining based flow cytometry. The data set is classed as functional, cell-based. The method in brief: as §4
Data set [12] can be described thus: Kinetic solubility in DMEM buffer/1% DMSO assessed as recovered drug level at 3 uM after 4 hrs by HPLC-MS/MS analysis. The settings on record: DMEM buffer with 1% DMSO; read-out: Drug recovery. It is filed as physicochemical. In outline: as §7
Data set [13] is described as follows: Kinetic solubility in DMEM buffer/1% DMSO assessed as recovered drug level at 6 uM after 4 hrs by HPLC-MS/MS analysis. The data set is classed as physicochemical. The settings on record: DMEM buffer with 1% DMSO; read-out: Drug recovery. The method in brief: as §7
Data set [14] can be described thus: Plasma concentration in C57BL/6 mouse at 7.5 mg/kg administered as single dose measured after 30 mins. The data set is classed as ADME, organism-based. The method in brief:
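Eight-week-old mice given 7.5 mg/kg orally, with blood drawn 30 min, 2 h and 8 h later. Plasma proteins precipitated with acetonitrile containing internal standard (1:2). Analyte quantified by HPLC–ESI-MS/MS against calibration curves in spiked blank mouse plasma (linear 1–500 nM, LOQ 1 nM). Extraction recovery 90–95%.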

Data set [15] addresses T1, Fibroblast growth factor 2. Briefly: Inhibition of human recombinant FGF2 assessed as reduction in HSPG/FGF2/[…] interaction by measuring FGF2 mediated […]-CHO-flg-1A-luc cell to CHO-K1 cell adhesion at 100 uM incubated for 2 hrs by luciferase assay. It is filed as cell-based. In outline: as §2
The test system of data set [16] is Lewis lung carcinoma. Briefly: Antiproliferative activity against mouse LLC cells at 0.3 to 10 uM incubated for 48 hrs by PI-staining based flow cytometry. The data set is classed as functional, cell-based. In outline:
as §1

Data set [17] in a line: Kinetic solubility in DMEM buffer at 10 uM after 4 hrs in presence of EDTA by HPLC-MS/MS analysis. It is filed as physicochemical. The settings on record: DMEM buffer with EDTA; read-out: Kinetic_solubility. The method in brief: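 10 μM (nominal) in DMEM plus 0.4% FBS with 2 mM EDTA and 1% DMSO final. Stirred 4 h (250 rpm, rt), then centrifuged. Supernatant diluted 1:100 in MeCN with internal standard and measured by HPLC–MS/MS. Mean of recovered concentration reported with ±.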

The subject of data set [18] is Mus musculus. In words: Toxicity in C57BL/6 mouse xenografted with mouse LLC cells assessed as effect on clinical parameters at 7.5 mg/kg administered as oral gavage for 7 days daily. The data set is classed as organism-based. Particulars: in vivo, 168 h. The method in brief:
as §3

Data set [19] deals with T1, Fibroblast growth factor 2. Briefly: Inhibition of human recombinant FGF2 assessed as suppression of FGFR1 phosphorylation in mouse LLC cells at 100 uM incubated for 20 mins by Western blot analysis. It is filed as cell-based. In outline: (§8)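 LLC cells stimulated with FGF2 (30 ng/mL) with or without compound in medium plus 3% DMSO for 20 min. Cells lysed in RIPA buffer with 1% Triton X-100, 0.2% Brij and 1 mM orthovanadate. Immunoblotted with anti-phospho-FGFR1, with β-actin as loading control.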

For data set [20], the target named is T1, Fibroblast growth factor 2. In words: Binding affinity to human recombinant FGF2 treated for 4 mins measured after 10 mins by surface plasmon resonance spectroscopic analysis. The method in brief:
as §6

Data set [21] addresses T1, Fibroblast growth factor 2. In words: Inhibition of human recombinant FGF2 assessed as suppression of FGF2-stimulated FGFR1 phosphorylation in mouse LLC cells at 25 uM incubated for 20 mins by Western blot analysis. The data set is classed as cell-based. In outline: as §8
In general terms: Immunoblotting shows a protein as a band on a membrane.

The nature of data set [22]: Kinetic solubility in 3% DMSO solution in PBS at 44 to 100 uM stirred for 5 mins by HPLC-MS/MS analysis. The data set is classed as physicochemical. Particulars: buffer. In outline: as §5

T1 sequence (P09038 143-288 limits assumed): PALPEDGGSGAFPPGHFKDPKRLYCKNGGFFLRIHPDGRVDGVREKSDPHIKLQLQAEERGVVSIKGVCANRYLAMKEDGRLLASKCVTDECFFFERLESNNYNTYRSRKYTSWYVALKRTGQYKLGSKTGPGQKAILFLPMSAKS

The term IC50 denotes the point on the concentration scale where inhibition reaches its midpoint. `C[C@]12CC[C@H]3[C@@H](CC=C4C[C@@H](O)CC[C@@]43C)[C@@H]1CC[C@@H]2C(O)CC(O)(C(F)(F)F)C(F)(F)F` (some centres undefined): the values for the concentration for half-maximal inhibition (IC50) (in data set [1]; in data set [2]; in the data set on NCI-H520 [4]) were 2 µM, 10 µM and 4.1 µM, respectively. The outcome in the data set on Lewis lung carcinoma [3] was Active.
One may read the pKa as the pH at which an ionisable group is half protonated. Take `C[C@]12CC[C@H]3[C@@H](CC=C4C[C@@H](O)CC[C@@]43C)[C@@H]1CC[C@@H]2[C@H](O)CC(O)(C(F)(F)F)C(F)(F)F`: the Activity entry with Mus musculus [5] and in the data set with Mus musculus [18] was “Non-toxic” in each case. Also, in data set [6], the Kinetic_solubility result is given as “Insoluble”. Moreover, the pKa in data set [7] is 9.08. Moreover, the TGI result in the data set on Lewis lung carcinoma [8] is “inactive”. Further, the outcome (in data set [9]; with NCI-H520 [11]; in the data set with Lewis lung carcinoma [16]) was inactive. For the same compound, the results for the solubility kinetic at 4 h, 10 µM in data set [10] and in [17] were 2.1 µM (≈ 1.02 µg/mL) and 1.73 µM, respectively. Besides, the solubility kinetic at 4 h, 3 µM in data set [12] came out at 1.4 µM (≈ 0.678 µg/mL). Besides, the solubility kinetic at 4 h, 6 µM in [13] is 1.7 µM (≈ 0.824 µg/mL). In addition, the concentration at 0.5 h in data set [14] was 128 nM. Moreover, the inhibition entry in data set [15] and in data set [19] was “inactive” each time.
For orientation: Kd means the equilibrium constant for the complex coming apart. With `C[C@]12CC[C@H]3[C@@H](CC=C4C[C@@H](O)CC[C@@]43C)[C@@H]1CC[C@@H]2[C@@H](O)CC(O)(C(F)(F)F)C(F)(F)F`, the Activity entry with Mus musculus [5] is “Non-toxic”; in [20] it was “Dose-dependent effect”; with Mus musculus [18], “Non-toxic”. Further, the results for the Kinetic_solubility result in data set [6] and in data set [22] were “soluble” and “Insoluble”, respectively. In addition, the pKa in data set [7] came to 9.04. In the data set with Lewis lung carcinoma [8], the TGI entry was “Active”. Besides, in [10], the solubility kinetic at 4 h, 10 µM came to 10.7 µM (≈ 5.18 µg/mL). Besides, the figures for the IC50 (in [1]; in data set [2]; with NCI-H520 [4]) were 2 µM, 10 µM and 4.1 µM, respectively. The compound further showed a concentration at 0.5 h in data set [14] of 316 nM. The Kd in data set [20] came to 40 µM. Besides, the inhibition result in data set [21] is “Active”. In addition, in the data set with Lewis lung carcinoma [3], the result was Active.
